From article PMC4191608 (ACS Medicinal Chemistry Letters, 2014)

Tests used:
[1] = tested on: pooled human liver microsomes; experiment: EFV analogue metabolism by pooled human liver microsomes; assay type: in vitro ADME; conditions: 2 mg/mL HLM, 10 μM analogue, NADPH regenerating system, 60 min, uHPLC-MS/MS
In short: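 Pooled human liver microsomes were incubated with test compound and an NADPH regenerating system. Oxidative products (monooxygenated or N-dealkylated) were profiled by uHPLC–MS/MS and assigned by m/z, retention time and fragment ions.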

CYP2B6 [2] = biological target: T1, CYP2B6 (Homo sapiens, UniProt P20813); experiment: Substrate depletion kinetics with CYP2B6; assay type: in vitro ADME
T1 sequence (P20813 1-491): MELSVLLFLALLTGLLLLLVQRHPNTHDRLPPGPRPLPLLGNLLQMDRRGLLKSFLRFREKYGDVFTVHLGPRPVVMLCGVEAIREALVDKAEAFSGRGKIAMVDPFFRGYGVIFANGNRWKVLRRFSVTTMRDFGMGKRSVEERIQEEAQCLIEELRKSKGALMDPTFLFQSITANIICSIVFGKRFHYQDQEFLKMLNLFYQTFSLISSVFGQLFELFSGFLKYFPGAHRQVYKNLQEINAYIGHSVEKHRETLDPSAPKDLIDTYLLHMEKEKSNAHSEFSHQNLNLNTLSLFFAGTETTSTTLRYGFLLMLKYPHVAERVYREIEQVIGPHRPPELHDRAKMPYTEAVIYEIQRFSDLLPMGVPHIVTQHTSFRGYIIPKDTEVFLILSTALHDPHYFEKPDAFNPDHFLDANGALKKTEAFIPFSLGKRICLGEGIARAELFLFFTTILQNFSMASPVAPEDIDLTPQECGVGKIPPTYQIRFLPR
In short: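 cDNA-expressed CYP2B6 (insect microsomes, 10 nM) was incubated with substrate at 37 °C in 100 mM potassium phosphate. After NADPH regenerating system was added, aliquots at 0, 2, 5, 10, 20 and 30 min were quenched in equal-volume acetonitrile with fluorinated internal standard. Depletion was measured by uHPLC–MS/MS, giving Km, kdep max and Vmax. Mean ± SD, three replicate experiments in duplicate.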

CYP2B6 [3] = biological target: T1, CYP2B6; experiment: Inhibition of CYP2B6 bupropion hydroxylase activity; assay type: biochemical; conditions: 10 μM compound, 40 μM bupropion, CYP2B6 50 nM, 10 min, 37 °C
In short: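 Enzyme was cDNA-expressed CYP2B6 in insect microsomes, incubated with bupropion and test compound in 100 mM potassium phosphate buffer. Hydroxybupropion was quantified by uHPLC–MS/MS and expressed as a percentage of a vehicle control (no test compound). Mean ± SD of three replicate experiments run in duplicate; significance was tested against vehicle.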

| SMILES | Metabolites detected from incubation with human liver microsomes [1] | other results |
| --- | --- | --- |
| O=C1Nc2ccc(Cl)cc2[C@@](/C=C/C2CC2)(C(F)(F)F)O1 [analogue 3, (E)-Dihydroefavirenz] | Monooxygenated metabolites | fold decrease in Km between EFV and analogue (CYP2B6 [2]; relative to EFV): 2 fold |
| CCCC#CC1(C(F)(F)F)OC(=O)Nc2ccc(Cl)cc21 (racemic) [analogue 4, rac 6-Chloro-1,4-dihydro-4-(1-pentynyl)-4-(trifluoromethyl)-2H-3,1-benzoxazin-2-one] | Monooxygenated metabolites | fold increase in Km relative to EFV (CYP2B6 [2]): 2 fold |
| FC(F)(F)[C@@]1(C#CC2CC2)OCNc2ccc(Cl)cc21 [analogue 8, (4S)-6-Chloro-4-(2-cyclopropylethynyl)-1,4-dihydro-4-(trifluoromethyl)-2H-3,1-benzoxazine] | Monooxygenated metabolites | – |
| O=C1Nc2ccc(Cl)cc2[C@@](C#CC2CC2)(C(F)(F)F)O1 [EFV, efavirenz, reference compound] | – | decrease in hydroxybupropion formation compared to vehicle control (CYP2B6 [3]): 93% |
| COc1ccc(C(=O)Nc2ccc(Cl)cc2C(O)(C#CC2CC2)C(F)(F)F)cc1 (racemic) [analogue 7, rac N-[4-Chloro-2-[3-cyclopropyl-1-hydroxy-1-(trifluoromethyl)-2-propynyl]phenyl]-4-methoxybenzamide] | No metabolites | inhibition of CYP2B6 hydroxybupropion formation (in words) (CYP2B6 [3]): unable to inhibit hydroxybupropion formation |
